Test results: ChEMBL document CHEMBL1137900, “Quinazolinone fungal efflux pump inhibitors. Part 2: In vitro structure-activity relationships of (N-methyl-piperazinyl)-containing derivatives” (Bioorg Med Chem Lett, 2004)
In brackets after ≈: the same amount, converted by molar mass.

Assays:
Nakaseomyces glabratus [1] = test: In vitro minimum potentiation concentration to achieve an 8-fold reduction in fluconazole MIC against Candida glabrata strain YEM19 (overexpressing both CgDR1 and CgDR2); type: functional
In short: (§1)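 Checkerboard assay in RPMI 1640 following the NCCLS M27-A broth dilution method. Fluconazole MIC was measured with and without varying concentrations of efflux pump inhibitor. MPC8 is the lowest inhibitor concentration giving an 8-fold reduction in fluconazole MIC. Some analogues were tested only in an abbreviated format: inhibitor concentration varied at fixed fluconazole of 1/8 and 1/32 MIC.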

Candida albicans [2] = test: In vitro minimum potentiation concentration to achieve an 8-fold reduction in fluconazole MIC against Candida albicans strain YEM15 (overexpressing both CDR1 and CDR2); type: functional; in short: as §1
Candida albicans [3] = test: In vitro minimum inhibitory concentration against Candida albicans; type: functional
In short: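 C. albicans YEM15 (over-expresses CDR1 and CDR2) tested by broth dilution in RPMI 1640 following NCCLS reference method M27-A. The compound was tested alone, without fluconazole, across a range of concentrations, and the MIC was read as intrinsic antifungal activity.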

Nakaseomyces glabratus [4] = test: In vitro concentration to inhibit Candida glabrata CgCDR1 transporter gene over-expressed in Saccharomyces cerevisiae strain Y170; type: functional, organism-based
In short: (§2)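 Yeast strains over-expressing single pumps, inoculum 10^4 cells, incubated at 30 °C in YPD. Inhibitor concentration was varied against one fixed fluconazole concentration. That concentration was the geometric mean of the test strain's fluconazole MIC and that of the parent pump-deleted strain; for YEM172 it was 8 µg/ml.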

Candida albicans [5] = test: In vitro concentration to inhibit Candida albicans CDR1 transporter gene over-expressed in Saccharomyces cerevisiae strain YEM172; type: functional, organism-based; in short: as §2
Candida albicans [6] = test: In vitro concentration to inhibit Candida albicans CDR2 transporter gene over-expressed in Saccharomyces cerevisiae strain YEM171; type: functional, organism-based; in short: as §2
Nakaseomyces glabratus [7] = test: In vitro concentration to inhibit Candida glabrata CgCDR2 transporter gene over-expressed in Saccharomyces cerevisiae strain Y218; type: functional, organism-based; in short: as §2

| SMILES | MPC8 (Nakaseomyces glabratus [1]) [µg/mL] | MPC8 (Candida albicans [2]) [µg/mL] | also measured |
| --- | --- | --- | --- |
| COc1ccc(N(C(=O)Nc2ccccc2)C(C)c2nc3ccccc3c(=O)n2N2CCN(C)CC2)c(OC)c1 (configuration not stated) | 16 | 16 |  |
| COc1cc(OC)c(N(C(=O)Nc2ccc(F)cc2)C(C)c2nc3ccccc3c(=O)n2N2CCN(C)CC2)c(OC)c1 (configuration not stated) | >32 | >32 |  |
| CC(c1nc2ccccc2c(=O)n1N1CCN(C)CC1)N(C(=O)Nc1ccc(F)cc1)c1ccc(OCC2CC2)cc1OCC1CC1 (configuration not stated) | 2 | 4 | MIC (Candida albicans [3]): 32 µg/mL (≈ 49.9 µM) |
| COc1ccc(N(C(C)c2nc3ccccc3c(=O)n2N2CCN(C)CC2)S(=O)(=O)c2ccc(Cl)cc2)c(OC)c1 (configuration not stated) | >32 | 32 |  |
| COc1ccc(N(C(=O)c2ccc(Cl)cc2)C(C)c2nc3ccccc3c(=O)n2N2CCN(C)CC2)c(OC)c1 (configuration not stated) | >32 | 4 |  |
| COc1ccc(N(C(=O)c2ccccc2Cl)C(C)c2nc3ccccc3c(=O)n2N2CCN(C)CC2)c(OC)c1 (configuration not stated) | >32 | 4 |  |
| COc1cc(N(C(=O)Nc2ccc(F)cc2)C(C)c2nc3ccccc3c(=O)n2N2CCN(C)CC2)cc(OC)c1OC (configuration not stated) | >32 | 8 |  |
| COc1ccc(N(C(=O)Nc2cccc(C#N)c2)C(C)c2nc3ccccc3c(=O)n2N2CCN(C)CC2)c(OC)c1 (configuration not stated) | 32 | 32 |  |
| COc1ccc(N(C(=O)Nc2ccc(F)cc2)C(C)c2nc3ccc(C)cc3c(=O)n2N2CCN(C)CC2)c(OC)c1 (configuration not stated) | 4 | 0.5 |  |
| CC(c1nc2ccccc2c(=O)n1N1CCN(C)CC1)N(C(=O)Nc1ccc(F)cc1)c1ccccc1 (configuration not stated) | >32 | >32 |  |
| COc1ccc(N(C(=O)Nc2ccc(F)cc2)C(C)c2nc3ccccc3c(=O)n2N2CCN(C)CC2)cc1 (configuration not stated) | 32 | 8 |  |
| COc1ccc(NC(C)c2nc3ccccc3c(=O)n2N2CCN(C)CC2)c(OC)c1 (configuration not stated) | >32 | >32 |  |
| COc1ccc(N(C(=O)NC(C)C)C(C)c2nc3ccccc3c(=O)n2N2CCN(C)CC2)c(OC)c1 (configuration not stated) | >32 | >32 |  |
| COc1ccc(N(C(=O)Nc2ccc(F)cc2)[C@@H](C)c2nc3cc(F)ccc3c(=O)n2N2CCN(C)CC2)c(OC)c1 | 0.5 | 0.25 | IC50 (Nakaseomyces glabratus [4]): 2 µg/mL (≈ 3.46 µM); IC50 (Candida albicans [5]): 0.5 µg/mL (≈ 0.864 µM); IC50 (Candida albicans [6]): 16 µg/mL (≈ 27.7 µM); IC50 (Nakaseomyces glabratus [7]): 32 µg/mL (≈ 55.3 µM) |
| COc1ccc(N(C(=O)Nc2cccc(Cl)c2)C(C)c2nc3ccccc3c(=O)n2N2CCN(C)CC2)c(OC)c1 (configuration not stated) | 4 | 1 |  |
| COc1ccc(N(C(=O)Nc2ccc(C)cc2)C(C)c2nc3ccccc3c(=O)n2N2CCN(C)CC2)c(OC)c1 (configuration not stated) | 4 | 16 |  |
| CC(c1nc2ccccc2c(=O)n1N1CCN(C)CC1)N(C)C(=O)Nc1ccc(F)cc1 (configuration not stated) | >32 | >32 |  |
| COc1ccc(N(C(=O)Nc2ccc(F)cc2)C(C)c2nc3cccc(F)c3c(=O)n2N2CCN(C)CC2)c(OC)c1 (configuration not stated) | 8 | 8 |  |
| COc1ccc(N(C(=O)Oc2ccc(Cl)cc2)C(C)c2nc3ccccc3c(=O)n2N2CCN(C)CC2)c(OC)c1 (configuration not stated) | 32 | 32 |  |
| COc1ccc(N(C(=O)Nc2ccc(F)cc2)C(C)c2nc3cc(F)ccc3c(=O)n2N2CCN(C)CC2)c(OC)c1 (configuration not stated) | 1 | 0.5 |  |
| COc1ccc(N(C(=O)Nc2ccc(F)cc2)C(C)c2nc3ccccc3c(=O)n2N2CCN(C)CC2)cc1OC (configuration not stated) | >32 | >32 |  |
